Source: ChEMBL document CHEMBL1137710, “Synthesis and in vitro antitumor activity of new quinoxaline derivatives” (2009)

Legend:
Format in all cases: functional
OVCAR-8 = test: Growth inhibition of human OVCAR8 cells after 48 hrs by sulforhodamine B assay; conditions: OVCAR-8, 48 h
Summary of the method: (§1)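 NCI 60-human-tumor-cell-line panel, with compounds tested over a 5-log dose range. Values are taken from dose-response curves as log10 molar concentrations: GI50 is 50% net growth inhibition, TGI is total growth inhibition, and LC50 is 50% net cell death.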

[1] = Growth inhibition of human […] cells after 48 hrs by sulforhodamine B assay; summary of the method: as §1
CAKI-1 = test: Growth inhibition of human Caki1 cells after 48 hrs by sulforhodamine B assay; conditions: CAKI-1, 48 h; summary of the method: as §1
HL-60(TB) = test: Growth inhibition of human HL-60(TB) cells after 48 hrs by sulforhodamine B assay; conditions: HL-60, 48 h
Summary of the method: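 Tested only on compounds active in a three-line prescreen, in the NCI 60-human-tumour-cell-line panel over a 5-log dose range. Values come from dose–response curves as log10 molar GI50, the concentration inhibiting 50% net cell growth. Log10 TGI (total growth inhibition) and log10 LC50 (50% net cell death) were derived too. Mean graph midpoints include insensitive lines at the highest concentration tested.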

A549 = test: Growth inhibition of human A549 cells after 48 hrs by sulforhodamine B assay; conditions: A549, 48 h; summary of the method: as §1
OVCAR-5 = test: Growth inhibition of human OVCAR5 cells after 48 hrs by sulforhodamine B assay; conditions: OVCAR-5, 48 h; summary of the method: as §1
TK-10 = test: Growth inhibition of human TK10 cells after 48 hrs by sulforhodamine B assay; conditions: TK-10, 48 h
Summary of the method: (§2)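 Run in the NCI 60-human-tumour-cell-line panel, tested over a 5-log dose range. Dose–response curves gave three values per cell line, each as a log10 molar concentration: GI50 (50% inhibition of net cell growth), TGI (total inhibition of net growth) and LC50 (50% net cell death). The mean graph midpoint is the arithmetic mean over all lines, with insensitive lines entered at the highest concentration tested.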

MDA-MB-435 = test: Growth inhibition of human MDA-MB-435 cells after 48 hrs by sulforhodamine B assay; conditions: MDA-MB-435, 48 h; summary of the method: as §1
NCI-H23 = test: Growth inhibition of human NCI-H23 cells after 48 hrs by sulforhodamine B assay; conditions: NCI-H23, 48 h; summary of the method: as §1
SW-620 = test: Growth inhibition of human SW620 cells after 48 hrs by sulforhodamine B assay; conditions: SW-620, 48 h; summary of the method: as §2
NCI/ADR-RES = test: Growth inhibition of human NCI/ADR-RES cells after 48 hrs by sulforhodamine B assay; summary of the method: as §1
OVCAR-3 = test: Growth inhibition of human OVCAR-3 cells after 48 hrs by sulforhodamine B assay; conditions: OVCAR-3, 48 h; summary of the method: as §1
NCI-H522 = test: Growth inhibition of human NCI-H522 cells after 48 hrs by sulforhodamine B assay; conditions: NCI-H522, 48 h; summary of the method: as §1
OVCAR-4 = test: Growth inhibition of human OVCAR4 cells after 48 hrs by sulforhodamine B assay; conditions: OVCAR-4, 48 h; summary of the method: as §1
SNB-19 = test: Growth inhibition of human SNB19 cells after 48 hrs by sulforhodamine B assay; conditions: SNB-19, 48 h; summary of the method: as §2
SK-OV-3 = test: Growth inhibition of human SKOV3 cells after 48 hrs by sulforhodamine B assay; conditions: SK-OV-3, 48 h; summary of the method: as §1
NCI-H322M = test: Growth inhibition of human NCI-H322M cells after 48 hrs by sulforhodamine B assay; summary of the method: as §1
COLO 205 = test: Growth inhibition of human COLO205 cells after 48 hrs by sulforhodamine B assay; conditions: COLO 205, 48 h; summary of the method: as §1
U-251 = test: Growth inhibition of human U251 cells after 48 hrs by sulforhodamine B assay; conditions: U-251, 48 h; summary of the method: as §2
786-0 = test: Growth inhibition of human 786-0 cells after 48 hrs by sulforhodamine B assay; conditions: 786-0, 48 h; summary of the method: as §1
SF-295 = test: Growth inhibition of human SF295 cells after 48 hrs by sulforhodamine B assay; conditions: SF-295, 48 h; summary of the method: as §1
K562 = test: Growth inhibition of human K562 cells after 48 hrs by sulforhodamine B assay; conditions: K562, 48 h; summary of the method: as §1
UO-31 = test: Growth inhibition of human UO31 cells after 48 hrs by sulforhodamine B assay; conditions: UO-31, 48 h; summary of the method: as §2
M14 = test: Growth inhibition of human M14 cells after 48 hrs by sulforhodamine B assay; conditions: M14, 48 h; summary of the method: as §1
UACC-257 = test: Growth inhibition of human UACC257 cells after 48 hrs by sulforhodamine B assay; conditions: UACC-257, 48 h; summary of the method: as §2
MDA-MB-231 = test: Growth inhibition of human MDA-MB-231 cells after 48 hrs by sulforhodamine B assay; conditions: MDA-MB-231, 48 h; summary of the method: as §1
HOP-62 = test: Growth inhibition of human HOP62 cells after 48 hrs by sulforhodamine B assay; conditions: HOP-62, 48 h; summary of the method: as §1
HCT-116 = test: Growth inhibition of human HCT116 cells after 48 hrs by sulforhodamine B assay; conditions: HCT-116, 48 h; summary of the method: as §1
[2] = read-out: pLC50 (the source's name) (converted)

Nc1cc(N)c2nc(-c3ccccc3)c(Oc3ccc(F)cc3)nc2c1
GI50 (OVCAR-8): 22.4 µM
CC50 (OVCAR-8; [2]): 100 µM
TGI (OVCAR-8; read-out: pTGI (converted)): 47.9 µM
GI50 [1]: 12.3 µM
LC50 [1]: > 100 µM
TGI ([1]; read-out: pTGI (converted)): 46.8 µM
GI50 (CAKI-1): 11.2 µM
CC50 (CAKI-1; [2]): 53.7 µM
TGI (CAKI-1; read-out: pTGI (converted)): 24.5 µM
GI50 (HL-60(TB)): 18.6 µM
LC50 (HL-60(TB)): > 100 µM
TGI (HL-60(TB); read-out: pTGI (converted)): 64.6 µM
GI50 (A549): 24 µM
LC50 (A549): 89.1 µM
TGI (A549; read-out: pTGI (converted)): 46.8 µM
GI50 (OVCAR-5): 20.4 µM
CC50 (OVCAR-5; [2]): > 100 µM
TGI (OVCAR-5; read-out: pTGI (converted)): 47.9 µM
GI50 (TK-10): 16.6 µM
CC50 (TK-10; [2]): 64.6 µM
TGI (TK-10; read-out: pTGI (converted)): 32.4 µM
GI50 (MDA-MB-435): 15.8 µM
CC50 (MDA-MB-435; [2]): 67.6 µM
TGI (MDA-MB-435; read-out: pTGI (converted)): 32.4 µM
GI50 (NCI-H23): 20.9 µM
LC50 (50% net cell kill concentration) (NCI-H23): 77.6 µM
TGI (NCI-H23; read-out: pTGI (converted)): 39.8 µM
GI50 (SW-620): 19.5 µM
CC50 (SW-620; [2]): > 100 µM
TGI (SW-620; read-out: pTGI (converted)): 50.1 µM
GI50 (NCI/ADR-RES): 18.2 µM
CC50 (NCI/ADR-RES; [2]): 70.8 µM
TGI (NCI/ADR-RES; read-out: pTGI (converted)): 36.3 µM
GI50 (OVCAR-3): 15.5 µM
CC50 (OVCAR-3; [2]): > 100 µM
TGI (OVCAR-3; read-out: pTGI (converted)): 41.7 µM
GI50 (NCI-H522): 64.6 µM
LC50 (NCI-H522): > 100 µM
TGI (NCI-H522; read-out: pTGI (converted)): > 100 µM
GI50 (OVCAR-4): 8.32 µM
CC50 (OVCAR-4; [2]): > 100 µM
TGI (OVCAR-4; read-out: pTGI (converted)): 35.5 µM
GI50 (SNB-19): 17.4 µM
LC50 (SNB-19): 66.1 µM
TGI (SNB-19; read-out: pTGI (converted)): 33.9 µM
GI50 (SK-OV-3): 20.9 µM
CC50 (SK-OV-3; [2]): 83.2 µM
TGI (SK-OV-3; read-out: pTGI (converted)): 41.7 µM
GI50 (NCI-H322M): 17 µM
LC50 (NCI-H322M): 81.3 µM
TGI (NCI-H322M; read-out: pTGI (converted)): 37.2 µM
GI50 (COLO 205): 20 µM
LC50 (50% net cell kill) (COLO 205): 66.1 µM
TGI (COLO 205; read-out: pTGI (converted)): 36.3 µM
GI50 (U-251): 23.4 µM
LC50 (50% net cell kill) (U-251): > 100 µM
TGI (U-251; read-out: pTGI (converted)): 79.4 µM
GI50 (786-0): 15.5 µM
CC50 (786-0; [2]): 75.9 µM
TGI (786-0; read-out: pTGI (converted)): 34.7 µM
GI50 (SF-295): 20.4 µM
LC50 (50% net cell kill) (SF-295): 72.4 µM
TGI (SF-295; read-out: pTGI (converted)): 38.9 µM
GI50 (K562): 11 µM
LC50 (K562): > 100 µM
TGI (K562; read-out: pTGI (converted)): > 100 µM
GI50 (UO-31): 13.5 µM
CC50 (UO-31; [2]): > 100 µM
TGI (UO-31; read-out: pTGI (converted)): 45.7 µM
GI50 (M14): 17 µM
CC50 (M14; [2]): > 100 µM
TGI (M14; read-out: pTGI (converted)): 44.7 µM
GI50 (UACC-257): 23.4 µM
CC50 (UACC-257; [2]): 77.6 µM
TGI (UACC-257; read-out: pTGI (converted)): 42.7 µM
GI50 (MDA-MB-231): 3.89 µM
CC50 (MDA-MB-231; [2]): > 100 µM
TGI (MDA-MB-231; read-out: pTGI (converted)): 28.8 µM
GI50 (HOP-62): 21.4 µM
LC50 (HOP-62): > 100 µM
TGI (HOP-62; read-out: pTGI (converted)): 49 µM
GI50 (HCT-116): 14.8 µM
LC50 (concentration causing 50% net cell death) (HCT-116): > 100 µM
TGI (HCT-116; read-out: pTGI (converted)): 81.3 µM
